Test results: ChEMBL document CHEMBL4622989, “From Bacteria to Cancer: A Benzothiazole-Based DNA Gyrase B Inhibitor Redesigned for Hsp90 C-Terminal Inhibition” (ACS Med Chem Lett, 2020)
Activity calls are given as the source filed them. No cut-off for these calls is given here.

Columns and labels:
[1] = tested on: MCF7; assay: Antiproliferative activity against human MCF7 cells assessed as reduction in cell viability; type: functional, cell-based
[2] = tested on: SK-BR-3; assay: Antiproliferative activity against human SKBR3 cells assessed as reduction in cell viability; type: functional, cell-based
[3] = biological target: T1, Heat shock protein HSP90 (Homo sapiens, UniProt P07900+P08238); assay: Inhibition of HSP90 at C-terminus in human SKBR3 cell lysates at 0.5 to 5 times antiproliferative EC50 after 24 hrs by Western blot analysis; type: cell-based; conditions: SK-BR-3
How it was run: (§1)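 SKBr3 breast cancer cells were treated for 24 h and then lysed. Hsp90-dependent client proteins and Hsp70 in the lysates were analysed by Western blot. Geldanamycin at 500 nM served as the reference treatment. Blot images were quantified.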

[4] = biological target: T1, Heat shock protein HSP90; assay: Inhibition of HSP90 at N-terminus in human SKBR3 cell lysates assessed as induction of heat shock response by measuring increase in HSP70 protein level at 0.1 to 10 uM after 24 hrs by Western blot analysis; type: cell-based; conditions: sk-br-3, 24 h; how it was run: as §1
[5] = biological target: T1, Heat shock protein HSP90; assay: Inhibition of HSP90 at C-terminus in human SKBR3 cell lysates assessed as induction of Her2 protein degradation at 0.1 to 10 uM after 24 hrs by Western blot analysis; type: cell-based; conditions: SK-BR-3; how it was run: as §1
[6] = biological target: T1, Heat shock protein HSP90; assay: Inhibition of HSP90 at C-terminus in human SKBR3 cell lysates assessed as induction of AKT protein degradation at 0.1 to 10 uM after 24 hrs by Western blot analysis; type: cell-based; conditions: SK-BR-3; how it was run: as §1
[7] = biological target: T1, Heat shock protein HSP90; assay: Inhibition of HSP90 at C-terminus in human SKBR3 cell lysates assessed as induction of CDK4 protein degradation at 0.1 to 10 uM after 24 hrs by Western blot analysis; type: cell-based; conditions: SK-BR-3; how it was run: as §1
[8] = biological target: T1, Heat shock protein HSP90; assay: Inhibition of HSP90 at C-terminus in human SKBR3 cell lysates assessed as induction of Raf1 protein degradation at 0.1 to 10 uM after 24 hrs by Western blot analysis; type: cell-based; conditions: SK-BR-3; how it was run: as §1

| SMILES | EC50 [1] [µM] | EC50 [2] [µM] | also measured |
| --- | --- | --- | --- |
| COc1ccc2[nH]c(C(=O)Nc3nc4ccc(NC(=O)C(=O)c5ccccc5)cc4s3)cc2c1 | > 50 | > 50 |  |
| CCOC(=O)C(=O)Nc1ccc2nc(NC(=O)c3ncccn3)sc2c1 | > 50 | > 50 |  |
| CCOC(=O)C(=O)Nc1ccc2nc(NC(=O)c3ccc(OC)cc3)sc2c1 | > 50 | 10.7 |  |
| CCOC(=O)C(=O)Nc1ccc2nc(NC(=O)c3cc4cc(CC)ccc4[nH]3)sc2c1 | 25.3 | 20.6 |  |
| Cc1ccc2[nH]c(C(=O)Nc3nc4ccc(NC(=O)C(=O)c5ccccc5)cc4s3)cc2c1 | > 50 | > 50 |  |
| CCOC(=O)C(=O)Nc1ccc2nc(NC(=O)c3cc4cc(OC)ccc4[nH]3)sc2c1 | 7.03 | 0.86 | inhibition (INH) [4]: Not Active; inhibition [5]: Active; inhibition [6]: Active; inhibition [7]: Active; inhibition [8]: Active |
| CCOC(=O)C(=O)Nc1ccc2nc(NC(=O)c3cc4ccc(OC)cc4[nH]3)sc2c1 | > 50 | 6.7 |  |
| CCOC(=O)C(=O)Nc1ccc2nc(NC(=O)c3ccc4c(c3)OCO4)sc2c1 | > 50 | > 50 |  |
| CCOC(=O)C(=O)Nc1nc2ccc(NC(=O)c3ccccc3)cc2s1 | > 50 | 9.73 |  |
| CCOC(=O)C(=O)Nc1ccc2nc(NC(=O)c3cc4cc(C)ccc4[nH]3)sc2c1 | 10.1 | 2.81 |  |

Now from value to compound, other results behind:

| EC50 [1] [µM] | EC50 [2] [µM] | SMILES | also measured |
| --- | --- | --- | --- |
| 11.2 | 6.94 | CCOC(=O)C(=O)Nc1nc2ccc(NC(=O)c3cc4ccccc4[nH]3)cc2s1 |  |
| 41.3 | 27.9 | CCOC(=O)C(=O)Nc1nc2ccc(NC(=O)c3cc(Br)c[nH]3)cc2s1 |  |
| 10.1 | 3.59 | CCOC(=O)C(=O)Nc1nc2ccc(NC(=O)c3cc(Br)c(Br)[nH]3)cc2s1 |  |
| > 50 | > 50 | CC(=O)Nc1nc2ccc(NC(=O)c3cc(Br)c(Br)[nH]3)cc2s1 |  |
| > 50 | 2.41 | CCOC(=O)C(=O)Nc1ccc2nc(NC(=O)c3cc(Br)c(Br)[nH]3)sc2c1 | inhibition [3]: Active |
| 8.99 | 5.41 | CCOC(=O)C(=O)Nc1ccc2nc(NC(=O)c3cc4ccccc4[nH]3)sc2c1 |  |
| > 50 | > 50 | CC(=O)C(=O)Nc1ccc2nc(NC(=O)c3cc4ccccc4[nH]3)sc2c1 |  |
